Screening data deposited in PubChem by Broad Institute.
GSK3 alpha inh: inhibitors of human GSK-3 alpha kinase; ADP-Glo luminescence, 60 min; P49840; 320,000 tested, 0.1% active; inhibition, % at 10 µM; AID 2650;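 active = more than half of replicates show inhibition above 20%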;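 also: GST-tagged GSK-3 alpha with peptide substrate and 25 µM ATP; 0% = DMSO neutral wells and 100% = GW8510 positive control wells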
Target sequence (P49840 whole entry, looked up): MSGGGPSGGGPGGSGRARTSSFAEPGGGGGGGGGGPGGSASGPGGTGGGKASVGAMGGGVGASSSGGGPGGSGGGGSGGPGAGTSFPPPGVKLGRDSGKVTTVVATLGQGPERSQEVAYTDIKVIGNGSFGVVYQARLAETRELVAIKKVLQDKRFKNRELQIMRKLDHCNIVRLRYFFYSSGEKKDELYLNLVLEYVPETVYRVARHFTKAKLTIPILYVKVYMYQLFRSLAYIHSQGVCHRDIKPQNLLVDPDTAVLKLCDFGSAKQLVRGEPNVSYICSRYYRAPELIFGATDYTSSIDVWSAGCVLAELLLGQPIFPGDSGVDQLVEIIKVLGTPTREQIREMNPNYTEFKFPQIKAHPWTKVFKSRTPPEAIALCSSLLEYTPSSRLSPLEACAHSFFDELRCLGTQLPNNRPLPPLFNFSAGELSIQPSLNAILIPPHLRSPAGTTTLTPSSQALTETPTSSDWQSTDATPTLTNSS
STK33 inh: blocks human STK33 kinase activity; Q9BYT3; purified STK33, MBP phosphorylation, ADP-Glo luminescence; inhibition, % at 10 µM; 320,000 tested, 0.073% active; AID 2661;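 active = inhibition at or above 25%, using the most active replicate where run in duplicate; inactive = inhibition below 25%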
GSK3B inh: human GSK3beta kinase inhibition | GST-GSK3beta kinase, ADP-Glo luminescence, 60 min; stronger effect = lower value | activity score (negative = inhibition), % at 10 µM | 300,000 tested, 0.038% active | AID 2097;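 active = more than half of replicate wells score below -50%, meaning over 50% inhibition versus plate controls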;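 also: 0% = median DMSO wells and -100% = median GW8510 positive control wells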
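Test system: GST-tagged human GSK3beta kinase, cell-free; evaluation: activity score scaled between in-plate DMSO and GW8510 controls; measured by: ADP-Glo luminescence; incubation: 60 min reaction, RT; benchmarks: DMSO and 20 µM GW8510; reagent: peptide substrate plus 25 µM ATP (final); medium: Tris/MgCl2 kinase buffer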
CDK5 inh: CDK5/p35 (human) kinase inhibition | inhibition, % at 10 µM | 330,000 tested, 0.01% active | Recombinant CDK5/p35, ADP-Glo luminescence, 60 min | Q00535+Q15078;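 active = highest replicate inhibition of at least 50% and at least 75% of replicates reaching 50%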;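 also: plate controls were DMSO neutral control for no effect and GW8510 at 10 µM for full effect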
DYRK1A inh: inhibitors of rat Dyrk1A kinase. ADP-Glo luminescence, NFATc1 peptide. inhibition, % at 12.5 µM. 310,000 tested, 0.43% active. AID 504441; in the data active = inhibition above about 50%;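 also: plate controls were vehicle with enzyme for no effect and no enzyme for full effect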
Dyrk1A artifact: interferes with ADP-Glo luciferase readout without Dyrk1A. shares compounds with DYRK1A inh. ADP-Glo luciferase artifact assay, no Dyrk1A, luminescence. AC50, µM (titrated, usually from 12 µM), for inactives: at the highest dose activity change, negative = inhibition. 1,300 tested, under 10 active;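 active = fitted half-maximal dose AC50 no more than ten times the top valid tested dose, with luminescence dropping as dose rises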
An asterisk follows results filed as active; x = no result shown. The full list was thinned out, with hits kept by preference.

SMILES	GSK3 alpha inh	STK33 inh	GSK3B inh	CDK5 inh	DYRK1A inh	Dyrk1A artifact
Oc1ccc(/C=N/n2c(C3CCCCC3)n[nH]c2=S)c(O)c1	20	12	-10	6	83*	9%
CC(=O)c1ccc(NC(=S)Nc2ccc3cn[nH]c3c2)cc1	-1	5	-7	5	57*	8%
O=C(CSc1nc(-c2ccco2)cc(C(F)(F)F)n1)NCCCn1ccnc1	0	1	4	3	58*	8%
CC(C)(C)C1=Nn2c(nnc2-c2ccccc2F)SC1	6	0	-1	-1	52*	6%
C=CCNc1nc(N)c([N+](=O)[O-])c(N2CCCCCC2)n1	22	-2	-7	2	22	x
Cc1cc(C(=O)CSc2nn(-c3ccccc3)c(=S)s2)c(C)n1Cc1ccco1	4	-1	-1	-1	57*	5%
Nc1cc2ccncc2c2ccccc12	1	19	-2	5	73*	9%
CCN1CCN(Cc2ccc(NC(=O)c3ccc(C)c(NC(=O)c4csc(-c5ccncc5)n4)c3)cc2C(F)(F)F)CC1	1	5	-1	-3	68*	6%
CCN(CC(=O)Nc1cccc(S(=O)(=O)N2CCOCC2)c1)Cc1ccccc1	1	x	3	0	12	x
N#C/C(=C\c1ccc(O)c(O)c1)C(=O)N1CCCC1	2	-1	-2	-1	7	x
O=c1c2cnn(-c3ccccc3)c2nc(-c2cccs2)n1-c1ccc(Br)cc1	x	0	-1	1	12	x
NC1=NC(=O)/C(=C/c2cccs2)S1	2	1	1	1	53*	11%
COC1=CC(=O)c2c(ccc3ncnc(N)c23)C1=O	x	x	x	4	51*	14%
COc1ccc2c(c1O)C(=O)c1ccccc1C2=O	-1	0	5	x	x	x
c1ccc2c3c([nH]c2c1)-c1[nH]ncc1CC3	36	32*	0	8	56*	10%
c1ccc2c(c1)CCN(c1ncnc3nc[nH]c13)C2	21	2	2	-1	-3	x
COc1ccc2cc(CCNC(=O)c3ccc(S(=O)(=O)N4CCCC4)cc3)c(=O)[nH]c2c1	-2	-1	0	-1	-7	x
COc1ccc(OC)c(Nc2nc(N)c([N+](=O)[O-])c(NC3CCCCC3)n2)c1	2	0	3	0	3	x
COc1ccc(-n2sc3c(c2=S)-c2cc(OC)ccc2NC3(C)C)cc1	-1	-1	1	1	1	x
COc1cccc(-c2nnc3n2N=C(C(C)(C)C)CS3)c1	x	4	6	2	79*	8%
COC(=O)c1ccc2c(c1)C(=O)/C(=C/c1ccc(O)cc1)O2	-2	-1	-17	1	26	x
Cc1cccc(C(CC(=O)NCc2ccco2)c2ccccc2)c1O (stereo not drawn)	-3	-1	-1	-1	0	x
Cc1nn(CC(=O)N(C)c2c(N)n(Cc3ccccc3)c(=O)[nH]c2=O)c(C)c1[N+](=O)[O-]	16	0	x	1	0	x
CNc1nc(SC)nc2ccsc12	0	2	0	2	10	x
Cc1ccc2nc(NC(=O)CCCC(=O)O)sc2c1	1	-1	-3	0	62*	9%
SMILES	GSK3 alpha inh	STK33 inh	GSK3B inh	CDK5 inh	DYRK1A inh	Dyrk1A artifact
O=C(Nc1ccccc1N1CCCC1)c1ccc([N+](=O)[O-])cc1Cl	0	-2	4	1	-20	x
CC(C)(C)[C@@H]1C=C(C(=O)N2CCN(Cc3ccccc3)CC2)O[C@H](OCc2ccc(CO)cc2)C1	-3	-1	9	1	3	x
COc1ccccc1Nc1nc(NCCO)nc(N)c1[N+](=O)[O-]	60*	2	-27	x	x	x
Cc1[nH]nc2c1C(c1cccs1)C1=C(CC(C)(C)CC1=O)N2 (stereo not drawn)	99*	1	-82*	1	x	x
S=c1[nH]cc(-c2ccc(Cl)cc2)n1Cc1ccccc1	0	-1	1	1	55*	9%
CNC(=O)CN1C(=O)c2cccc3cccc1c23	x	0	2	0	4	x
COc1cccc(CNC(=O)COc2ccc(C(=O)c3ccccc3)cc2)c1	0	1	4	-1	-5	x
O=C1c2ccccc2C(=O)C1c1ccccn1	8	35*	-3	18	61*	12%
O=C(COC(=O)CCc1ccccc1)NNC(=O)c1ccccc1	-7	1	x	-1	0	x
O=c1c(O)c(-c2ccc(O)c(O)c2)oc2cc(O)cc(O)c12	57*	38*	-45	-3	4	x
O=C(Cn1c(-c2cncs2)nc2ccccc21)NCc1ccccc1	0	-1	-3	1	60*	10%
COc1cccc(C(=O)c2sc(NC(C)C)nc2N)c1	94*	2	-93*	55*	53*	7%
CCOC(=O)c1cc2c(=O)n3cccc(C)c3nc2n(CCOC)c1=NC(C)=O	0	-1	-3	0	x	x
O=C(O)/C=C/c1ccc(O)cc1	2	0	3	1	57*	9%
O=C(CC(=O)Nc1ccc(Cl)cc1)N/N=C\c1cccc(F)c1	-1	-1	3	0	1	x
COCCCn1c(SCC(=O)NC2CCCCC2)nnc1-c1ccncc1	8	-1	0	0	51*	8%
COc1cccc(-c2nnc3n2N=C(c2cc(OC)ccc2OC)CS3)c1	1	0	2	0	30	x
Cc1cccc(N(CC(=O)NCc2ccc(F)cc2)C(=O)c2csnn2)c1C	-1	-1	-4	0	-3	x
Cc1nonc1NC(=O)CSc1nnnn1-c1ccccc1	-1	-1	0	0	10	x
Oc1ccc(Br)cc1-c1cc(-c2ccccc2Cl)[nH]n1	-1	-2	1	-1	-3	x
COc1ccc(-c2nn(-c3ccccc3)cc2CO)cc1	-1	1	-1	2	62*	13%
CN(CC(=O)Nc1ccc(F)c(F)c1F)C(=O)c1n[nH]c(=O)c2ccccc12	1	-1	x	-1	x	x
NC(=O)c1cc(Br)cc2c3c([nH]c12)CCCC3	36	9	3	1	55*	7%
CCOC(=O)[C@H]1[C@H]2COc3ccc(OC)cc3[C@@H]2N2C(=O)c3cc(OC)ccc3NC(=O)[C@@]12C	0	-2	x	0	9	x
COc1ccc(NC(=O)N(C)C[C@H]2Oc3c(NS(=O)(=O)c4cccs4)cccc3C(=O)N([C@@H](C)CO)C[C@@H]2C)cc1	1	0	x	0	55*	3%
COc1ccc2c(Cl)c(C(=O)N/N=C/c3ccc4c(c3)OCO4)sc2c1	2	-2	1	-1	12	x
CC1CCN(c2ncnc3nc[nH]c23)CC1	18	17	-6	2	81*	8%
